For 16 compounds, IC50 and inhibition results are on record in ChEMBL document CHEMBL4033671, “Synthesis and biological evaluation of N-(carbobenzyloxy)-l-phenylalanine and N-(carbobenzyloxy)-l-aspartic acid-β-benzyl ester derivatives as potent topoisomerase IIα inhibitors” (Bioorg Med Chem, 2017).

pIC50: −log10 of the molar value. Bounds are passed on as bounds.

The test system of assay [1] is HeLa. Description: Antiproliferative activity against human HeLa cells after 48 hrs by MTT assay. Format: functional, cell-based. Summed up:
(§1)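 Cells seeded at 5×10⁴ per well, left 12 h, then exposed to serial dilutions (final 0, 5.0, 10.0, 20.0, 40.0, 80.0, 100.0 µM) for 48 h. MTT (5.0 mg/mL stock, 10 µL) added for 4 h, formazan dissolved in DMSO, absorbance read at 490 nm. Inhibition = (1−A_treatment/A_control)×100%; IC50 is the concentration giving 50% growth inhibition. Triplicate wells, at least three independent experiments, mean ± SD.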

For assay [2], the system named is MGC-803. Description: Antiproliferative activity against human MGC803 cells after 48 hrs by MTT assay. Format: functional, cell-based. The conditions noted are these: MGC-803, 48 h. Summed up:
as §1
For orientation: Tetrazolium assays rely on reduction of a dye to a coloured formazan, in cell work by metabolically active cells.

The test system of assay [3] is MCF7. Description: Antiproliferative activity against human MCF7 cells after 48 hrs by MTT assay. Format: functional, cell-based. The conditions noted are these: MCF7, 48 h. Summed up:
as §1

Assay [4] has as its system A549. Description: Antiproliferative activity against human A549 cells after 48 hrs by MTT assay. The conditions noted are these: A549, 48 h. Format: functional, cell-based. The method, boiled down:
as §1

The target of assay [5] is T1, DNA topoisomerase 1 (Homo sapiens) (UniProt P11387).
T1 sequence (whole entry): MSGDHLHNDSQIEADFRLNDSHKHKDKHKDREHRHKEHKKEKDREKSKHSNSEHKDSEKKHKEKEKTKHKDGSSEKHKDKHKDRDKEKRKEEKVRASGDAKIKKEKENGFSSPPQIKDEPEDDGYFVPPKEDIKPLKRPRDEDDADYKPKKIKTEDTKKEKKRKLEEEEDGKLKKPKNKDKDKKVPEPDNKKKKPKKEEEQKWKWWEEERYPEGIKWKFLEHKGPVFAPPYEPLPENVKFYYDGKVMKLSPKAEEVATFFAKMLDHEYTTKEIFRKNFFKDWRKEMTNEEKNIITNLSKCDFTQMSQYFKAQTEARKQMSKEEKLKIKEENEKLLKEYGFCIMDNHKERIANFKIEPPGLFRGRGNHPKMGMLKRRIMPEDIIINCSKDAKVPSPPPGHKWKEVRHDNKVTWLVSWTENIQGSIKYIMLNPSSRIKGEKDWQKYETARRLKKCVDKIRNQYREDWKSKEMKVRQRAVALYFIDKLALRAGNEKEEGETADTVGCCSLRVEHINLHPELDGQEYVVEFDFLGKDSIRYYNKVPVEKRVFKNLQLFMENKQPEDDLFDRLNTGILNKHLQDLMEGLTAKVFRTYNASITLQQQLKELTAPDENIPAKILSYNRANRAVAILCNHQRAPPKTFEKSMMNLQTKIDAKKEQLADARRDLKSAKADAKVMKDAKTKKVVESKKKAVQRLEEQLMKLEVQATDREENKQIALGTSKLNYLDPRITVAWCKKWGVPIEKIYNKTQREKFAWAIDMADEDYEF
Description: Inhibition of human recombinant topoisomerase-1 assessed as decrease in relaxation of supercoiled DNA pBR322 at 100 uM after 30 mins by ethidium bromide staining-based agarose gel electrophoresis relative to control. The method, boiled down: (§2)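 Relaxation of 500 ng supercoiled pBR322 by 1 unit human topoisomerase I or IIα in reaction buffer, with or without compound (100 µM; 20 µM for selected compounds). Incubated 37 °C for 30 min, stopped with 0.77% SDS/77 mM EDTA. Products run on 1% agarose in TBE at 83 V for 60 min, stained 30 min in ethidium bromide (0.5 µg/mL), imaged under UV; percent inhibition recorded.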

Assay [6] concerns the target T2, DNA topoisomerase 2-alpha (Homo sapiens, UniProt P11388). Description: Inhibition of human recombinant topoisomerase-2alpha expressed in Escherichia coli assessed as decrease in relaxation of supercoiled DNA pBR322 at 100 uM after 30 mins by ethidium bromide staining-based agarose gel electrophoresis relative to control. Summed up: as §2
Assay [7] deals with T2, DNA topoisomerase 2-alpha. The experiment in a line: Inhibition of human recombinant topoisomerase-2alpha expressed in Escherichia coli assessed as decrease in relaxation of supercoiled DNA pBR322 at 20 uM after 30 mins by ethidium bromide staining-based agarose gel electrophoresis relative to control. Summed up:
as §2

The target in assay [8] is T1, DNA topoisomerase 1 (Homo sapiens). The experiment in a line: Inhibition of human recombinant topoisomerase-1 assessed as decrease in relaxation of supercoiled DNA pBR322 at 20 uM after 30 mins by ethidium bromide staining-based agarose gel electrophoresis relative to control. The method, boiled down: as §2
The target in assay [9] is T2, DNA topoisomerase 2-alpha. The experiment in a line: Inhibition of human recombinant topoisomerase-2alpha expressed in Escherichia coli assessed as decrease in relaxation of supercoiled DNA pBR322 after 30 mins by ethidium bromide staining-based agarose gel electrophoresis. The method, boiled down:
as §2

T2 sequence (P11388 whole entry): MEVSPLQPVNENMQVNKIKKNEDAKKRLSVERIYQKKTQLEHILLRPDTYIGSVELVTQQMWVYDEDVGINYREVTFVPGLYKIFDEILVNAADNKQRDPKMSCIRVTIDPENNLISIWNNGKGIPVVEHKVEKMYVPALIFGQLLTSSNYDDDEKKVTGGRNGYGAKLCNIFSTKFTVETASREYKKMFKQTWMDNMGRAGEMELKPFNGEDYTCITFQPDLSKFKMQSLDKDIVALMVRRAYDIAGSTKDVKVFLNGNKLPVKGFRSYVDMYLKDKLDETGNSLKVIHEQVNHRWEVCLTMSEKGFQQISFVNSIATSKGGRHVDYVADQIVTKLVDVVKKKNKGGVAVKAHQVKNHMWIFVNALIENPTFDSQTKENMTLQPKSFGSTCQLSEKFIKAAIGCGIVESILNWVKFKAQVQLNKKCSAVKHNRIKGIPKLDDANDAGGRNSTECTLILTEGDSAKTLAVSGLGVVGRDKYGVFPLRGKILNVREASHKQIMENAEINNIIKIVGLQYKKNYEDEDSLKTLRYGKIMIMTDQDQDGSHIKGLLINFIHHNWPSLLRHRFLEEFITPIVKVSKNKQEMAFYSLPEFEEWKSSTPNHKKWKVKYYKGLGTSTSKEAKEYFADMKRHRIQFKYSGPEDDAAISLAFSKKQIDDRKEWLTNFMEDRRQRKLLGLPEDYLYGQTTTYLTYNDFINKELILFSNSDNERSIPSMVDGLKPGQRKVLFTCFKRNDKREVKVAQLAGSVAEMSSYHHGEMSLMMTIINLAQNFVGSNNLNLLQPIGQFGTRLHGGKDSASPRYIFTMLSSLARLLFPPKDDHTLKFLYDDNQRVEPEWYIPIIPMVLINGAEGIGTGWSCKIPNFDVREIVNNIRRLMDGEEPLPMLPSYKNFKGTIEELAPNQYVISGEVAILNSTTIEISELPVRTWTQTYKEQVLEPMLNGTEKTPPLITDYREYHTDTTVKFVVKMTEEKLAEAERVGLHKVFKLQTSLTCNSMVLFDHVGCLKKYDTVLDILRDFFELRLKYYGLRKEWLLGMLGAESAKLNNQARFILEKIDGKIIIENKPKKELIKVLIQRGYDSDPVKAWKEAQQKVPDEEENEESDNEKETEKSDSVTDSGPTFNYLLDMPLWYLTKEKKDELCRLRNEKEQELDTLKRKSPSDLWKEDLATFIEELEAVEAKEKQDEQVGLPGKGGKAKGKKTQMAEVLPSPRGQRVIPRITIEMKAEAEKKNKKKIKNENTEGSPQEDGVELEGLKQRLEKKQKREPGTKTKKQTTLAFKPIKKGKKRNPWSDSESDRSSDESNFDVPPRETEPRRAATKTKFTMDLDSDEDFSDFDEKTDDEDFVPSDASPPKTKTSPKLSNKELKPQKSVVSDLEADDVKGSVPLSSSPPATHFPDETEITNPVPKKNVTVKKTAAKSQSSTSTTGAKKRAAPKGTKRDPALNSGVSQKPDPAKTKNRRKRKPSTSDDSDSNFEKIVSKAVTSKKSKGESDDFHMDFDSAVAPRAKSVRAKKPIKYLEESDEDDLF

In the case of `CCC(=O)OC[C@H](Cc1ccccc1)NC(=O)[C@H](Cc1ccccc1)NC(=O)OCc1ccccc1`, the pIC50 in assay [1], in assay [2], in [3] and in assay [4] was under 4.30 throughout. Further, the inhibition – broadly, the percentage by which the read-out fell short of the control – is -0% in assay [5], 86.1% in assay [6] and 45.6% in [7].

In the case of `COc1ccc(C(=O)OC[C@H](Cc2ccccc2)NC(=O)[C@H](CC(=O)OCc2ccccc2)NC(=O)OCc2ccccc2)cc1OC`, the pIC50 (as a rule, the IC50 on a negative log10 scale, so that one unit is a factor of ten) was 4.40 in assay [1], 4.37 in [2], 4.55 in assay [3] and 4.32 in assay [4]. In addition, the inhibition in [5] is 20.2%; in assay [8], -0%; in assay [6] it was 84.6%; in assay [7], 49.8%.

In the case of `CC(=O)OC[C@H](Cc1ccccc1)NC(=O)[C@H](CC(=O)OCc1ccccc1)NC(=O)OCc1ccccc1`, the negative-log IC50 (pIC50) was under 4.30 in [1], under 4.30 in assay [2], 4.33 in [3] and under 4.30 in assay [4]. The figures for the inhibition in assay [5], in assay [8] and in assay [6] were 15%, -0% and 6.7%, respectively.

As for `O=C(C[C@H](NC(=O)OCc1ccccc1)C(=O)N[C@H](COC(=O)c1ccc(Cl)cc1)Cc1ccccc1)OCc1ccccc1`, the pIC50 is 4.75 in [1], 4.55 in [2], 4.66 in assay [3] and 4.52 in assay [4]. Moreover, the values for the inhibition in [5], in [6] and in assay [7] were 9.5%, 92.9% and 51.2%, respectively.

For `CCC(=O)OC[C@H](Cc1ccccc1)NC(=O)[C@H](CC(=O)OCc1ccccc1)NC(=O)OCc1ccccc1`, the negative-log IC50 (pIC50) in assay [1] was 4.30; in assay [2], under 4.30; in assay [3] it was 4.39; in assay [4], under 4.30. For the same compound, the inhibition is 45.2% in assay [5], -0% in assay [8], 63.8% in [6] and 19.7% in [7].

As to `O=C(O)C[C@H](NC(=O)OCc1ccccc1)C(=O)O`, in [9], the negative-log IC50 (pIC50) was 4.57.

For `O=C(N[C@@H](Cc1ccccc1)C(=O)N[C@H](COC(=O)c1ccccc1)Cc1ccccc1)OCc1ccccc1`, the negative logarithm of the IC50 (pIC50) in [1] is 4.52; in [2] it was 4.41; in [3] it was 4.39; in assay [4] it was 4.31. In addition, the inhibition is 29.5% in [5], -0% in assay [8], 75.7% in assay [6] and 25.6% in [7].

For `COc1ccc(C(=O)OC[C@H](Cc2ccccc2)NC(=O)[C@H](Cc2ccccc2)NC(=O)OCc2ccccc2)cc1OC`, the negative-log IC50 (pIC50) is 4.46 in [1], 4.39 in assay [2], 4.38 in assay [3] and under 4.30 in [4]. The inhibition in assay [5] was 5.4%; in assay [6], 83.2%; in assay [7], 28.1%.

In the case of `O=C(C[C@H](NC(=O)OCc1ccccc1)C(=O)N[C@H](COC(=O)c1ccccc1)Cc1ccccc1)OCc1ccccc1`, the pIC50 in [1] was 4.55; in assay [2], 4.49; in [3], 4.40; in [4] it was 4.34. Also, the inhibition in assay [5] is -0%; in [6], 68.4%; in assay [7], 20.1%.

Regarding `COc1cc([C@@H]2c3cc4c(cc3[C@@H](O[C@@H]3O[C@@H]5CO[C@@H](C)O[C@H]5[C@H](O)[C@H]3O)[C@H]3COC(=O)[C@H]23)OCO4)cc(OC)c1O` [ETOPOSIDE], the pIC50 in [1] was 4.80; in assay [2], 4.68; in assay [3], 4.62; in assay [4], 4.70.

`CC[C@@]1(O)C(=O)OCc2c1cc1n(c2=O)Cc2cc3ccccc3nc2-1` [CAMPTOTHECIN]: the pIC50 in [1] is 5.00; in assay [2], 5.02; in [3] it was 4.54; in assay [4], 4.87.

On to `O=C(N[C@@H](Cc1ccccc1)C(=O)N[C@H](COC(=O)c1ccccc1Cl)Cc1ccccc1)OCc1ccccc1`, for which the pIC50 in assay [1] is under 4.30; in assay [2], 4.37; in [3] it was 4.37; in [4] it was under 4.30. Moreover, the inhibition in [5] is -0%; in assay [6], 4.1%.

As to `Cc1ccccc1C(=O)OC[C@H](Cc1ccccc1)NC(=O)[C@H](CC(=O)OCc1ccccc1)NC(=O)OCc1ccccc1`, the pIC50 in [1] is 4.35; in [2] it was under 4.30; in [3] it was 4.38; in assay [4], under 4.30. Further, the inhibition in [5] is -0%; in assay [6], 28.2%.

For `O=C(C[C@H](NC(=O)OCc1ccccc1)C(=O)N[C@H](COC(=O)c1ccccc1Cl)Cc1ccccc1)OCc1ccccc1`, the pIC50 in assay [1], in assay [2], in assay [3] and in assay [4] was under 4.30 throughout. The inhibition in [5] was -0%; in assay [6] it was 41.4%.

For `Cc1ccccc1C(=O)OC[C@H](Cc1ccccc1)NC(=O)[C@H](Cc1ccccc1)NC(=O)OCc1ccccc1`, the negative logarithm of the IC50 (pIC50) in assay [1] is 4.40; in assay [2] it was 4.37; in assay [3] it was 4.41; in [4], under 4.30. Besides, the inhibition in assay [5] is 7.3%; in assay [6] it was 62.8%; in assay [7], 42.1%.

As to `O=C(N[C@@H](Cc1ccccc1)C(=O)N[C@H](COC(=O)c1ccc(Cl)cc1)Cc1ccccc1)OCc1ccccc1`, the pIC50 was 4.65 in [1], 4.42 in assay [2], 4.44 in assay [3] and 4.37 in assay [4]. The inhibition in assay [5] was -0%; in [6], 3.2%.
